# Data published in article PMC5708134 (Chemical research in toxicology, 2017).
# Where “and” joins values, the source holds several entries; their conditions need not be identical. Equal values may be shown once. Entries after “also recorded” stand apart in the source; their conditions may differ.
# Assays:
# Format in all cases: biochemical
# recombinant human DCXR [1] = biological target: T1, recombinant human DCXR (Homo sapiens, UniProt Q7Z4W1); experiment: Inhibition of quinone redox cycling by DCXR; conditions: for Type of inhibition: inhibition of redox cycling with 9,10-phenanthrenequinone
# T1 sequence (Q7Z4W1 whole entry): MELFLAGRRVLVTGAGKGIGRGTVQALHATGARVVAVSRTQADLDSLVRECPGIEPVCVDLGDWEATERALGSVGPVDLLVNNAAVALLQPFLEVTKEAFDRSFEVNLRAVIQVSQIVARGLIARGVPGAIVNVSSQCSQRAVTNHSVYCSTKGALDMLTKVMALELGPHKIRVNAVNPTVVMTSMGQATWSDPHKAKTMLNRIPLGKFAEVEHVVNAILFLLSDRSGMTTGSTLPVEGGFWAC
# Summary of the method: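 Assay for redox cycling by His-tagged human DCXR (E. coli-expressed, Ni-NTA purified). Superoxide was measured as acetylated cytochrome c reduction at 550 nm. 100 μL mixes: 50 mM potassium phosphate pH 7.8, 50 μM acetylated cytochrome c, 0.2 mM NADPH, 20 μM 9,10-phenanthrenequinone, 1.2 or 1.6 μg DCXR, varied inhibitor. Competitive Ki was taken from Lineweaver–Burk plots.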
# recombinant human DCXR [2] = biological target: T1, recombinant human DCXR; experiment: Inhibition of diacetyl reduction by DCXR
# Summary of the method: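 Human DCXR, His-tagged, expressed in E. coli BL21(DE3) with 0.5 mM IPTG (4 h, 37 °C), Ni-NTA purified. 100 μL mixes: 600 μM NADH, 2 mM diacetyl, 1–2 μg DCXR, plus quinone inhibitor. Acetoin formed was quantified by HPLC against a standard calibration curve. Inhibition type and Ki were derived from kinetic analysis.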
# recombinant human DCXR [3] = biological target: T1, recombinant human DCXR; experiment: Oxygen consumption during DCXR redox cycling; conditions: 600 μM NADH, 20 μM 9,10-phenanthrenequinone
# Summary of the method: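 Clark-type oxygen electrode measurements used 16 μg recombinant human DCXR per 0.8 mL reaction. NADH and 9,10-phenanthrenequinone were run first to set a stable baseline, then DCXR was added to start the reaction. Diacetyl was added either after DCXR or at time zero (pretreatment). Short-chain fatty acids were added at set time points during cycling.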
# recombinant human DCXR [4] = biological target: T1, recombinant human DCXR; experiment: Chemical redox cycling by DCXR; conditions: for EC50: EC50, half maximal concentration of quinones activating H2O2 production by redox cycling with DCXR, 5 μg/ml recombinant DCXR and 200 μM NADH; for Km / kcat: redox cycling
# recombinant human DCXR [5] = biological target: T1, recombinant human DCXR; experiment: Diacetyl reduction by recombinant DCXR
# recombinant human DCXR [6] = biological target: T1, recombinant human DCXR; experiment: L-xylulose reduction by recombinant DCXR, substrate kinetics; conditions: for Km / kcat: pH 7.0
# Summary of the method: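 Enzyme: recombinant His-tagged human DCXR from E. coli BL21(DE3), Ni-NTA purified. Reduction was assayed in 100 mM phosphate buffer pH 7.0 and started by adding enzyme. Initial rates of NADPH oxidation were read at 340 nm in a microplate reader. Rates were converted using NAD(P)H calibration curves made in the reaction mix.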
# recombinant human DCXR [7] = biological target: T1, recombinant human DCXR; experiment: Xylitol dehydrogenation
# Summary of the method: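 Recombinant His-tagged human DCXR (E. coli-expressed, Ni-NTA purified) oxidized xylitol in 0.1 mL reactions: 100 mM glycine buffer pH 9.5, 3 mM MgCl2, NADP+ and xylitol. Reactions were started by adding enzyme. NADPH formation was followed as the absorbance change at 340 nm in a microplate reader.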
# [8] = Ki, inhibition of diacetyl reduction
# [9] = inhibition of diacetyl reduction
# [10] = NADPH varied, 6 mM xylulose fixed
# [11] = NADPH varied, 20 μM 9,10-PQ fixed
# [12] = NADPH varied, 2 mM diacetyl fixed, pH 7.0
# [13] = quinone varied, 200 μM NADPH fixed
# [14] = xylulose varied, 0.6 mM NADPH fixed
smiles,measurement,setting,value
CCCCC(=O)O [pentanoic acid],IC50,recombinant human DCXR [1],28400 µM
same,IC50,recombinant human DCXR [2],4400 µM
CCCCCC(=O)O [hexanoic acid],IC50,recombinant human DCXR [1],36000 µM
same,Effect on oxygen consumption during redox cycling,recombinant human DCXR [3]; hexanoic acid 50 mM,Inhibition of oxygen consumption
same,IC50,recombinant human DCXR [2],6100 µM
"O=C1C(=O)c2ccccc2-c2ccccc21 [9,10-phenanthrenequinone]",EC50,recombinant human DCXR [4],1.7 µM
same,IC50,recombinant human DCXR [2],9.3 µM
same,Ki,recombinant human DCXR [2]; [8],4.3 µM and 4.27 µM
same,Type of inhibition,recombinant human DCXR [2]; [9],competitive
CCCC(=O)O [butyric acid],IC50,recombinant human DCXR [1],6800 µM
same,Effect on oxygen consumption during redox cycling,recombinant human DCXR [3]; butyric acid 10 mM,Inhibition of oxygen consumption
same,IC50,recombinant human DCXR [2],950 µM
CCCCCCC(=O)O [heptanoic acid],IC50,recombinant human DCXR [1],25100 µM
same,IC50,recombinant human DCXR [2],19900 µM
"CC(=O)C(C)=O [diacetyl, 2,3-butanedione]",Ki,recombinant human DCXR [1],190 µM
same,Type of inhibition,recombinant human DCXR [1],competitive inhibitors; also recorded: competitive type inhibition
same,Type of inhibition,recombinant human DCXR [1]; listed as Diacetyl,competitive
same,inhibition at 5000 µM,recombinant human DCXR [1]; read-out: Inhibition of menadione-stimulated superoxide anion formation,~75%
same,kcat,"recombinant human DCXR [5]; diacetyl varied, 200 μM NADPH fixed, pH 7.0",5.80 S^−1
same,Effect on oxygen consumption during redox cycling,recombinant human DCXR [3]; diacetyl 5 mM,Inhibition of oxygen consumption
"O=C1C=Cc2ccccc2C1=O [1,2-naphthoquinone]",EC50,recombinant human DCXR [4],1.5 µM
same,IC50,recombinant human DCXR [2],2.9 µM
same,Ki,recombinant human DCXR [2]; [8],1.4 µM and 1.35 µM
same,Type of inhibition,recombinant human DCXR [2]; [9],competitive
NC(=O)C1=CN([C@@H]2O[C@H](COP(=O)(O)OP(=O)(O)OC[C@H]3O[C@@H](n4cnc5c(N)ncnc54)[C@H](OP(=O)(O)O)[C@@H]3O)[C@@H](O)[C@H]2O)C=CC1 [NADPH],Km,recombinant human DCXR [6]; [10],24 µM
same,kcat,recombinant human DCXR [6]; [10],1.55 S^−1
same,Km,recombinant human DCXR [4]; [11],31 µM
same,kcat,recombinant human DCXR [4]; [11],0.115 s⁻¹
same,Vmax,recombinant human DCXR [5]; NADPH at fixed concentration of diacetyl,30.9 µM/min
same,Km,recombinant human DCXR [5]; [12],90 µM
same,kcat,recombinant human DCXR [5]; [12],1.6 S^−1 and 1.60 S^−1
"CC1=CC(=O)c2ccccc2C1=O [menadione, 2-methyl-1,4-naphthoquinone]",IC50,recombinant human DCXR [2],52.8 µM
same,Ki,recombinant human DCXR [2],24.3 µM
same,Type of inhibition,recombinant human DCXR [2]; [9],competitive type of inhibition
same,inhibition at 300 µM,recombinant human DCXR [2]; read-out: Inhibition of DCXR mediated reduction of diacetyl,> 90%
"O=C1C=CC(=O)c2ccccc21 [1,4-naphthoquinone]",EC50,recombinant human DCXR [4],5.4 µM
same,Km,recombinant human DCXR [4]; [13],10.8 µM
same,kcat,recombinant human DCXR [4]; [13],0.0283 s⁻¹
same,IC50,recombinant human DCXR [2],11.8 µM
same,Ki,recombinant human DCXR [2],5.4 µM
same,Type of inhibition,recombinant human DCXR [2]; [9],competitive
NC(=O)c1ccc[n+]([C@@H]2O[C@H](COP(=O)([O-])OP(=O)(O)OC[C@H]3O[C@@H](n4cnc5c(N)ncnc54)[C@H](OP(=O)(O)O)[C@@H]3O)[C@@H](O)[C@H]2O)c1 [NADP(+)],kcat,"recombinant human DCXR [7]; NADP(+) varied, 200 mM xylitol fixed",1.7 S^−1
same,Km,"recombinant human DCXR [7]; NADP(+) varied, 200 mM xylitol fixed, 100 mM glycine buffer with 3 mM MgCl2",110 µM
same,Vmax,recombinant human DCXR [7]; oxidation of xylitol using NADP+ as the cofactor,70.9 µM/min
O=C(CO)[C@H](O)[C@@H](O)CO [L-xylulose],Vmax,recombinant human DCXR [6]; reduction of L-xylulose using NADPH as the cofactor,33.8 µM/min
same,Km,recombinant human DCXR [6]; [14],503 µM
same,kcat,recombinant human DCXR [6]; [14],1.09 S^−1
same,Type of inhibition,recombinant human DCXR [1],competitive inhibitors; also recorded: competitive type inhibition
same,Type of inhibition,recombinant human DCXR [1]; listed as Xylulose,competitive
